In ChEMBL document CHEMBL4732065 (Eur J Med Chem, 2021):
pIC50: −log10 of the molar value.

Legend:
Cytochrome P450 1A1 = target: T1, Cytochrome P450 1A1 (Homo sapiens, UniProt P04798); assay: Inhibition of recombinant human CYP1A1 using 7-ethoxyresorufin as substrate after 15 mins in presence of NADP+ by EROD assay; assay type: ADME
T1 sequence (P04798 whole entry): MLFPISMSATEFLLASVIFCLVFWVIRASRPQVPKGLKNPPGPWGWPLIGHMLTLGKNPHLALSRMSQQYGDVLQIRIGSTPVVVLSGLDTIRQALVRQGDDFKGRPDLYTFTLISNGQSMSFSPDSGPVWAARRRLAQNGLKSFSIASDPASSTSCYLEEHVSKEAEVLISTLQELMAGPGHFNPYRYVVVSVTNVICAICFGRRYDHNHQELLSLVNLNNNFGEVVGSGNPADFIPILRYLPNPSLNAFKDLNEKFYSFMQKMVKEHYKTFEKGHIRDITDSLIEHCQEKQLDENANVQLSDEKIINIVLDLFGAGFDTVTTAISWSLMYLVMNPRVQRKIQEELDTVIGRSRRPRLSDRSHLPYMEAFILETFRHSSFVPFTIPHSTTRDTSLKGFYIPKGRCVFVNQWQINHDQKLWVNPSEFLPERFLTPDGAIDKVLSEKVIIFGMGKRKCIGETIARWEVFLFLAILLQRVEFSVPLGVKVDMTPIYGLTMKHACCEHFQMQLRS
Procedure, shortened: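 Recombinant human CYP1 Supersomes co-expressing P450 reductase; 20 fmol CYP1B1, 10 fmol CYP1A1 or 60 fmol CYP1A2 per well. Incubated at 37 °C (1B1 35 min, 1A1 15 min, 1A2 50 min). Stopped with cold methanol; fluorescence read at 544/590 nm; triplicates.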

Homo sapiens [1] = species on record: Homo sapiens; assay: Selectivity index, ratio of IC50 for recombinant human CYP1A2 to IC50 for recombinant human CYP1B1
Cytochrome P450 1B1 = target: T2, Cytochrome P450 1B1 (Homo sapiens, UniProt Q16678); assay: Inhibition of recombinant human CYP1B1 using 7-ethoxyresorufin as substrate after 35 mins in presence of NADP+ by EROD assay
T2 sequence (Q16678 whole entry): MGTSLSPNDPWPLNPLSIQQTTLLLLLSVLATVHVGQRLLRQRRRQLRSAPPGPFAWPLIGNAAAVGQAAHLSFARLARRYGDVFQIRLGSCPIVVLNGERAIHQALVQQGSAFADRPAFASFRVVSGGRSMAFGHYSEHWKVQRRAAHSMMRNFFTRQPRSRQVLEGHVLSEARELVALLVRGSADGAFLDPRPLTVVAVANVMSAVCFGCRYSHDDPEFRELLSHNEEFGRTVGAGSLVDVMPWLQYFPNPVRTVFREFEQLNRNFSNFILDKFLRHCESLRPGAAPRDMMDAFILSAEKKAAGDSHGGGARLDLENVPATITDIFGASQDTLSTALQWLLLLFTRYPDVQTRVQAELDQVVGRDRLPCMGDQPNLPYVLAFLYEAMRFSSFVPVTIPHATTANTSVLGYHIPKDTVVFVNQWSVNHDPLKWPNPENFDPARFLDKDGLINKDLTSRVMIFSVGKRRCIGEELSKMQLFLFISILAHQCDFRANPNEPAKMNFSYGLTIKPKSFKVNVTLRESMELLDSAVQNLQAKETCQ
Procedure, shortened: (§1)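 Recombinant human CYP1 Supersomes co-expressing P450 reductase; 20 fmol CYP1B1, 10 fmol CYP1A1 or 60 fmol CYP1A2 per well. Incubated at 37 °C (1B1 35 min, 1A1 15 min, 1A2 50 min).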

Cytochrome P450 1A2 = target: T3, Cytochrome P450 1A2 (Homo sapiens, UniProt P05177); assay: Inhibition of recombinant human CYP1A2 using 7-ethoxyresorufin as substrate after 50 mins in presence of NADP+ by EROD assay; assay type: ADME; procedure, shortened: as §1
T3 sequence (P05177 whole entry): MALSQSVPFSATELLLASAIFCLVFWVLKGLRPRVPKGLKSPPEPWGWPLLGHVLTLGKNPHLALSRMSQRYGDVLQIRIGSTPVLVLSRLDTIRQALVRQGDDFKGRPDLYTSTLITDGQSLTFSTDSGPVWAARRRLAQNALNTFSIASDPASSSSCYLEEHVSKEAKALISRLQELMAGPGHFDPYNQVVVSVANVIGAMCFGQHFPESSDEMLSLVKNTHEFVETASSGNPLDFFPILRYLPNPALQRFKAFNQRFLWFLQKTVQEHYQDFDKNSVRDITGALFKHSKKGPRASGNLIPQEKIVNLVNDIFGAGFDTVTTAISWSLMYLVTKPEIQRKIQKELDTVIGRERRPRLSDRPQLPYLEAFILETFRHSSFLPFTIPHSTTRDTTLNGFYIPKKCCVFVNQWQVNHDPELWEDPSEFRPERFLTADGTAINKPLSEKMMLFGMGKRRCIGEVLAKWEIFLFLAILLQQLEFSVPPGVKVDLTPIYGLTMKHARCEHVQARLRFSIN

Homo sapiens [2] = species on record: Homo sapiens; assay: Selectivity index, ratio of IC50 for recombinant human CYP1A1 to IC50 for recombinant human CYP1B1

| SMILES | pIC50 (Cytochrome P450 1A1) | Ratio IC50 (Homo sapiens [1]) | pIC50 (Cytochrome P450 1B1) | pIC50 (Cytochrome P450 1A2) | Ratio IC50 (Homo sapiens [2]) |
| --- | --- | --- | --- | --- | --- |
| COc1ccc(OC)c2c1c(OC)cc1c(=O)cc(-c3ccc4[nH]ncc4c3)oc12 | 8.80 | > 500 | 8.70 | < 6.00 | 0.8 |
| COc1ccc(OC)c2c1c(OC)cc1c(=O)cc(-c3cccc(N)n3)oc12 | 7.25 | > 154 | 8.19 | < 6.00 | 8.7 |
| COc1ccc(OC)c2c1c(OC)cc1c(=O)cc(-c3cccc(C)n3)oc12 | 7.70 | 124 | 8.92 | 6.83 | 16.6 |
| COc1ccc(OC)c2c1c(OC)cc1c(=O)cc(-c3ccnc(Br)c3)oc12 | 7.57 | > 2170 | 9.34 | < 6.00 | 58.5 |
| COc1ccc(OC)c2c1c(OC)cc1c(=O)cc(-c3cccnc3)oc12 | 8.12 | 117 | 9.00 | 6.93 | 7.6 |
| COc1ccc(OC)c2c1c(OC)cc1c(=O)cc(-c3ccc(Br)cn3)oc12 | 7.41 | 479 | 8.89 | 6.21 | 29.9 |
| COc1ccc(OC)c2c1c(OC)cc1c(=O)cc(-c3ccnc(O)c3)oc12 | 6.63 | > 16.3 | 7.21 | < 6.00 | 3.8 |
| COc1ccc(OC)c2c1c(OC)cc1c(=O)cc(-c3ccc(O)nc3)oc12 | < 6.00 | > 1.5 | 6.18 | < 6.00 | > 1.5 |
| COc1ccc(OC)c2c1c(OC)cc1c(=O)cc(-c3cccc(O)n3)oc12 | 6.49 | > 130 | 8.11 | < 6.00 | 41.9 |
| COc1ccc(OC)c2c1c(OC)cc1c(=O)cc(-c3cccnc3N)oc12 | 6.86 | > 5.7 | 6.76 | < 6.00 | 0.8 |
| COc1ccc(OC)c2c1c(OC)cc1c(=O)cc(-c3ccnnc3)oc12 | 6.90 | > 500 | 8.70 | < 6.00 | 62.9 |
| COc1ccc(OC)c2c1c(OC)cc1c(=O)cc(-c3cccnc3O)oc12 | 6.82 | – | < 6.00 | < 6.00 | – |
| COc1ccc(OC)c2c1c(OC)cc1c(=O)cc(-c3cncc(N)c3)oc12 | 7.73 | 27.4 | 7.64 | 6.20 | 0.8 |
| COc1ccc(OC)c2c1c(OC)cc1c(=O)cc(-c3cccc(N4CCOCC4)c3)oc12 | 6.88 | > 67.1 | 7.83 | < 6.00 | 8.9 |
| COc1ccc(OC)c2c1c(OC)cc1c(=O)cc(-c3ccco3)oc12 | 7.86 | 56 | 8.92 | 7.17 | 11.5 |
| COc1ccc(OC)c2c1c(OC)cc1c(=O)cc(-c3c[nH]c4ncccc34)oc12 | 7.62 | > 5.3 | 6.72 | < 6.00 | 0.1 |
| COc1ccc(OC)c2c1c(OC)cc1c(=O)cc(-c3ccnc(Cl)c3)oc12 | 7.04 | > 909 | 8.96 | < 6.00 | 83.3 |
| COc1ccc(OC)c2c1c(OC)cc1c(=O)cc(-c3ccncc3)oc12 | 7.39 | 166 | 8.92 | 6.70 | 33.7 |
| COc1ccc(OC)c2c1c(OC)cc1c(=O)cc(-c3cccnc3Br)oc12 | 7.22 | 15.1 | 7.19 | 6.02 | 0.9 |
| COc1ccc(OC)c2c1c(OC)cc1c(=O)cc(-c3cccs3)oc12 | 8.36 | 8.4 | 8.32 | 7.39 | 0.9 |
| COc1ccc(OC)c2c1c(OC)cc1c(=O)cc(-c3ccc(Cl)cn3)oc12 | 8.80 | 1490 | 9.85 | 6.68 | 11.4 |
| COc1ccc(OC)c2c1c(OC)cc1c(=O)cc(-c3cc4ccccc4o3)oc12 | 8.00 | > 1150 | 9.06 | < 6.00 | 11.6 |
| COc1ccc(OC)c2c1c(OC)cc1c(=O)cc(-c3ccc(N)cn3)oc12 | 7.18 | > 167 | 8.22 | < 6.00 | 11.1 |
| COc1ccc(OC)c2c1c(OC)cc1c(=O)cc(-c3ccnc(N)c3)oc12 | 7.82 | > 48.5 | 7.69 | < 6.00 | 0.7 |
| COc1ccc(OC)c2c1c(OC)cc1c(=O)cc(-c3cccc(F)n3)oc12 | 8.64 | 1760 | 9.42 | 6.17 | 6.1 |
| COc1ccc(OC)c2c1c(OC)cc1c(=O)cc(-c3cccc(N4CCN(C)CC4)c3)oc12 | < 6.00 | – | < 6.00 | < 6.00 | – |
| COc1ccc(OC)c2c1c(OC)cc1c(=O)cc(-c3ccc(N4CCN(C)CC4)cc3)oc12 | < 6.00 | – | < 6.00 | < 6.00 | – |
